Laboratory results reported in ChEMBL document CHEMBL3259660, “Haloemodin as novel antibacterial agent inhibiting DNA gyrase and bacterial topoisomerase I” (J Med Chem, 2014).
Converted amounts (≈) assume the structure as drawn. The source made the active and inactive calls. The rule behind the calls is not given here.

What was measured:
[1] = tested on: Staphylococcus epidermidis; assay: Antibacterial activity against methicillin-sensitive Staphylococcus epidermidis assessed as growth inhibition by agar dilution assay; format: functional
Summary of the method: (§1)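 Agar dilution MIC per CLSI (aerobic and anaerobic methods); compounds dissolved in DMSO, reference antibiotics in sterile water. MIC taken as lowest concentration with no visible growth; determined at least twice on separate days, higher value reported. Clinical isolate ranges summarized as MIC50/MIC90.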

Staphylococcus aureus [2] = assay: Antibacterial activity against methicillin-resistant Staphylococcus aureus assessed as growth inhibition by agar dilution assay; format: functional
Summary of the method: (§2)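 CLSI agar dilution MIC against aerobic and anaerobic strains. Test compounds were dissolved in DMSO and reference antibiotics in sterile water. MIC was taken as the lowest concentration showing no bacterial growth. Each MIC was determined at least twice on separate days, and the higher value was reported. E. coli PQ 37 was cultured in LA medium.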

[3] = tested on: Staphylococcus epidermidis; assay: Antibacterial activity against methicillin-resistant Staphylococcus epidermidis assessed as growth inhibition by agar dilution assay; format: functional; summary of the method: as §2
Staphylococcus aureus [4] = assay: Antibacterial activity against Staphylococcus aureus ATCC 29213 assessed as growth inhibition by agar dilution assay; format: functional; summary of the method: as §1
Staphylococcus aureus [5] = assay: Antibacterial activity against methicillin-sensitive Staphylococcus aureus assessed as growth inhibition by agar dilution assay; format: functional; summary of the method: as §1
Pseudomonas aeruginosa [6] = assay: Antibacterial activity against Pseudomonas aeruginosa ATCC 27853 assessed as growth inhibition by agar dilution assay; format: functional; summary of the method: as §1
Escherichia coli = assay: Antibacterial activity against Escherichia coli ATCC 25922 assessed as growth inhibition by agar dilution assay; format: functional; summary of the method: as §1
Pseudomonas aeruginosa [7] = assay: Antibacterial activity against Pseudomonas aeruginosa assessed as growth inhibition by agar dilution assay; format: functional; summary of the method: as §2
[8] = Cytotoxicity against CHL cells assessed as cell viability at 0.256 mg/ml after 24 hrs by MTT assay; format: cell-based, Cricetulus griseus; conditions: chinese hamster, read-out: Activity
Summary of the method: (§3)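 CHL fibroblasts seeded at about 5 × 10^4 cells/mL, incubated overnight at 37 °C, 5% CO2, then exposed to compound at different concentrations for 24 h. Viability read by MTT, absorbance at 570 nm, relative to cells in medium alone (100%). Triplicate.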

Staphylococcus aureus [9] = assay: microbe, parasite or virus in culture; format: functional; conditions: ATCC 6538
Bacillus cereus = assay: Antibacterial activity against Bacillus cereus ATCC 10231 assessed as growth inhibition by agar dilution assay; format: functional
[10] = tested on: Brevibacillus laterosporus; assay: Antibacterial activity against Brevibacillus laterosporus ATCC 64 assessed as growth inhibition by agar dilution assay; format: functional
[11] = Cytotoxicity against CHL cells assessed as cell viability after 24 hrs by MTT assay; format: cell-based, Cricetulus griseus; conditions: chinese hamster; summary of the method: as §3
Staphylococcus aureus [12] = assay: In vivo antibacterial activity against Staphylococcus aureus in New zealand rabbit keratitis model assessed as suppression of conjuctival congestion, conjuctival chemosis, infiltration, operative ulcer area and depth at 3 mg/ml administered topically every 4 hrs for four doses every day for 10 days starting 24 hrs post-infection by slit lamp biomicroscopy; format: functional, organism-based
Summary of the method: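 NZW rabbits (2.0−3.0 kg), anesthetized with iv sodium pentobarbital 30 mg/kg, given intracorneal S. aureus (about 7.5 × 10^6 CFU) from an overnight LB culture. Starting 24 h post-infection, 30 μL drops applied topically per eye every 4 h, four doses daily (8 a.m.–8 p.m.), for 10 days, masked. Test compound in PEG–water (1:1). Slit-lamp biomicroscopy before and after.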

Bacteroides fragilis [13] = assay: Antibacterial activity against Bacteroides fragilis assessed as growth inhibition by agar dilution assay; format: functional; summary of the method: as §1
Bacteroides fragilis [14] = assay: Antibacterial activity against Bacteroides fragilis ATCC 25285 assessed as growth inhibition by agar dilution assay; format: functional; summary of the method: as §1
Streptococcus pneumoniae [15] = assay: Antibacterial activity against Streptococcus pneumoniae assessed as growth inhibition by agar dilution assay; format: functional; summary of the method: as §1
Streptococcus pneumoniae [16] = assay: Antibacterial activity against Streptococcus pneumoniae ATCC 49619 assessed as growth inhibition by agar dilution assay; format: functional; summary of the method: as §1

Compound	MIC (Staphylococcus aureus [4])	MIC (Pseudomonas aeruginosa [6])	MIC (Escherichia coli)	viability at 24 h, 0.256 mg/ml [8]	MIC (Staphylococcus aureus [9])	MIC (Bacillus cereus)	MIC [10]	also measured
CO[C@@]1(NC(=O)Cc2cccs2)C(=O)N2C(C(=O)[O-])=C(COC(N)=O)CS[C@@H]21.[Na+] [CEFOXITIN SODIUM]	2 µg/mL	–	–	–	–	–	–	MIC [1]: 1 µg/mL; MIC (Staphylococcus aureus [2]): 128 µg/mL; MIC [3]: 128 µg/mL; MIC (Staphylococcus aureus [5]): 0.5 µg/mL
CCN1CCN(C(=O)N[C@@H](C(=O)N[C@@H]2C(=O)N3[C@@H]2SC(C)(C)[C@@H]3C(=O)[O-])c2ccccc2)C(=O)C1=O.[Na+] [PIPERACILLIN SODIUM]	–	4 µg/mL	4 µg/mL	–	–	–	–	MIC (Pseudomonas aeruginosa [7]): 2 µg/mL
Cc1c(Cl)c(O)c2c(c1Cl)C(=O)c1c(Cl)c(O)cc(O)c1C2=O	16 µg/mL (≈ 42.8 µM)	> 256 µg/mL	> 256 µg/mL	> 75%	8 µg/mL (≈ 21.4 µM)	8 µg/mL (≈ 21.4 µM)	8 µg/mL (≈ 21.4 µM)	IC90 at 24 h [11]: 256 µg/mL (≈ 685 µM)
CC1COc2c(N3CCN(C)CC3)c(F)cc3c(=O)c(C(=O)O)cn1c23 (stereo not drawn)	–	–	–	–	–	–	–	inhibition (Staphylococcus aureus [12]): Active
Cc1cc2c(c(O)c1I)C(=O)c1c(O)c(I)c(O)c(I)c1C2=O	16 µg/mL (≈ 24.7 µM)	> 256 µg/mL	> 256 µg/mL	> 75%	8 µg/mL (≈ 12.3 µM)	8 µg/mL (≈ 12.3 µM)	8 µg/mL (≈ 12.3 µM)	IC90 at 24 h [11]: 128 µg/mL (≈ 198 µM)
Cc1cc(O)c2c(c1)C(=O)c1c(Cl)c(O)c(I)c(O)c1C2=O	64 µg/mL (≈ 149 µM)	> 256 µg/mL	> 256 µg/mL	> 75%	32 µg/mL (≈ 74.3 µM)	32 µg/mL (≈ 74.3 µM)	32 µg/mL (≈ 74.3 µM)	–
Cc1cc(O)c2c(c1)C(=O)c1cc(O)c(I)c(O)c1C2=O	32 µg/mL (≈ 80.8 µM)	> 256 µg/mL	> 256 µg/mL	> 75%	16 µg/mL (≈ 40.4 µM)	16 µg/mL (≈ 40.4 µM)	16 µg/mL (≈ 40.4 µM)	–
CCC[C@@H]1C[C@@H](C(=O)N[C@@H]([C@H]2O[C@H](SC)[C@H](OP(=O)(O)O)[C@@H](O)[C@H]2O)[C@H](C)Cl)N(C)C1 [CLINDAMYCIN PHOSPHATE]	–	–	–	–	–	–	–	MIC (Bacteroides fragilis [13]): 0.03 µg/mL; MIC (Bacteroides fragilis [14]): 0.5 µg/mL
CN[C@H](CC(C)C)C(=O)N[C@H]1C(=O)N[C@@H](CC(N)=O)C(=O)N[C@H]2C(=O)N[C@H]3C(=O)N[C@H](C(=O)N[C@H](C(=O)O)c4cc(O)cc(O)c4-c4cc3ccc4O)[C@H](O)c3ccc(c(Cl)c3)Oc3cc2cc(c3O[C@@H]2O[C@H](CO)[C@@H](O)[C@H](O)[C@H]2O[C@H]2C[C@](C)(N)[C@H](O)[C@H](C)O2)Oc2ccc(cc2Cl)[C@H]1O.Cl [VANCOMYCIN HYDROCHLORIDE]	–	–	–	–	–	2 µg/mL	2 µg/mL	–
Cc1cc(O)c2c(c1)C(=O)c1c(Br)c(O)c(Br)c(O)c1C2=O	16 µg/mL (≈ 37.4 µM)	> 256 µg/mL	> 256 µg/mL	> 75%	8 µg/mL (≈ 18.7 µM)	8 µg/mL (≈ 18.7 µM)	8 µg/mL (≈ 18.7 µM)	IC90 at 24 h [11]: 128 µg/mL (≈ 299 µM)
CC1(C)S[C@@H]2[C@H](NC(=O)Cc3ccccc3)C(=O)N2[C@H]1C(=O)[O-].[Na+] [PENICILLIN G SODIUM]	–	–	–	–	–	–	–	MIC (Streptococcus pneumoniae [15]): 8 µg/mL; MIC (Streptococcus pneumoniae [16]): 0.25 µg/mL
